Measurements reported in ChEMBL document CHEMBL5380787, “Optimized M24B Aminopeptidase Inhibitors for CARD8 Inflammasome Activation” (J Med Chem, 2023).
Calls of active or inactive are those of the source. No cut-off for these calls is given here.

How the values were obtained:
RAW264.7 [1] = test: Induction of pyroptosis in mouse RAW264.7 cells expressing NLRP1B allele 1 assessed as GSDMD clevage at 10 uM incubated for 24 hrs by immunoblot analysis; assay type: functional, cell-based
Procedure, shortened: (§1)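 RAW264.7 cells in DMEM with L-glutamine and 10% FBS, 5 × 10^5 cells/well, treated 24 h. LDH in supernatant measured relative to a 9% Triton X-100 lysis control. GSDMD cleavage by immunoblot of PBS-sonicated lysates with protein normalized. Mean ± SEM of three biological replicates.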

HEK-293T [2] = test: Induction of pyroptosis in human HEK293T cells expressing CASP1 and GSDMD cotransfected with dTAG-CARD8ZUC and CARD8 FIIND S297A assessed as destabilization of DPP9-CARD8 ternary complex by measuring GSDMD clevage at 10 uM incubated for 6 hrs in presence of dTAG13 by immunoblot analysis; assay type: functional, cell-based
Procedure, shortened: (§2)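 HEK293T cells stably expressing CASP1 and GSDMD, 1.5 × 10^5 cells/well. 24 h later treated with dTAG-13 (500 nM) plus compound, DMSO as vehicle, for 6 h. Read-outs were supernatant LDH against a lysis control and GSDMD immunoblot.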

HEK-293T [3] = test: Induction of pyroptosis in human HEK293T cells expressing CASP1 and GSDMD cotransfected with dTAG-CARD8ZUC and CARD8 FIIND S297A assessed as destabilization of DPP9-CARD8 ternary complex by measuring LDH release at 10 uM incubated for 6 hrs in presence of dTAG13; assay type: functional, cell-based; procedure, shortened: as §2
BMDM [4] = test: Induction of pyroptosis in C57BL/6J mouse BMDM cells expressing NLRP1A and NLRP1B allele 2 assessed as LDH release at 10 uM incubated for 24 hrs; assay type: functional, cell-based
Procedure, shortened: (§3)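 Bone marrow from femurs and tibias of 7–12-week-old C57BL/6J mice, red cells lysed. Cells differentiated 6 days at 37 °C in DMEM with 10% FBS and 15–20% L-cell medium, then replated. Exposure 24 h. LDH in supernatant measured relative to a 9% Triton X-100 lysis control. For GSDMD cleavage, cells sonicated in PBS, protein normalized, SDS-PAGE immunoblot.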

THP-1 [5] = test: Induction of pyroptosis in CARD8 knockout human THP-1 cells harboring dox-inducible […] E274R mutant assessed as cell death by measuring LDH release at 10 uM pretreated with doxycycline for 16 hrs followed by compound addition and measured after 6 hrs; assay type: functional, cell-based
Procedure, shortened: (§4)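 CARD8−/− THP-1 cells stably carrying DOX-inducible CARD8 E274R, grown in RPMI 1640 with 10% FBS, 5 × 10^5 cells/well. DOX (100 ng/mL) for 16 h or no DOX, then compound for 6 h. Supernatant LDH measured relative to a Triton X-100 lysis control. GSDMD cleavage by SDS-PAGE immunoblot of protein-normalized lysates.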

BMDM [6] = test: Induction of pyroptosis in C57BL/6J mouse BMDM cells expressing NLRP1A and NLRP1B allele 2 assessed as GSDMD clevage at 10 uM incubated for 24 hrs by immunoblot analysis; assay type: functional, cell-based; procedure, shortened: as §3
N/TERT-1 = test: Cytotoxicity against immortalized human N/TERT-1 Keratinocytes expressing human NLRP1 assessed as cell death at 10 uM incubated for 24 hrs by celltiter-glo assay; assay type: functional, cell-based
Procedure, shortened: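 N/TERT-1 keratinocytes grown in keratinocyte serum-free medium with penicillin/streptomycin, bovine pituitary extract (25 μg/mL) and EGF (0.2 ng/mL), 37 °C, 5% CO2. Compound added by pintool to 2000 cells/well, 24 h exposure. Viability read by CellTiter-Glo luminescence after 2 min shaking and 10 min at 25 °C. Mean ± SEM of three biological replicates.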

THP-1 [7] = test: Induction of pyroptosis in CARD8 knockout human THP-1 cells harboring dox-inducible […] E274R mutant assessed as GSDMD cleavage at 10 uM pretreated with doxycycline for 16 hrs followed by compound addition and measured after 6 hrs by immunoblot analysis; assay type: functional, cell-based; procedure, shortened: as §4
RAW264.7 [8] = test: Induction of pyroptosis in mouse RAW264.7 cells expressing NLRP1B allele 1 assessed as LDH release at 10 uM incubated for 24 hrs; assay type: functional, cell-based; procedure, shortened: as §1
[9] = Stability in human MV4-11 cells assessed as retention time of parent compound incubated for 24 hrs by LC/MS analysis; assay type: ADME, cell-based; details: mv4-11, 24 h
Procedure, shortened: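 Compound was held in MV4;11 conditioned medium for 24 h at 37 °C, then LC/MS was run, recording the retention times of the parent ester and its free acid.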

MV4-11 [10] = test: Cytotoxicity against human MV4-11 cells assessed as reduction in cell viability incubated for 24 hrs by celltiter-glo assay; assay type: functional, cell-based; details: MV4-11, 24 h
Procedure, shortened: (§5)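 MV4;11 cells (WT or CASP1−/−), grown in RPMI 1640 with 10% FBS at 37 °C, 5% CO2, plated 2000 cells/well, dosed by pintool across 100 μM to 15.2 nM in three-fold steps for 24 h. Viability by CellTiter-Glo luminescence after 2 min shaking and 10 min at 25 °C. IC50 as mean ± SEM of three biological replicates.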

MV4-11 [11] = test: Cytotoxicity against human MV4-11 cells assessed as reduction in cell viability at 1 uM incubated for 24 hrs by celltiter-glo assay relative to control; assay type: functional
Procedure, shortened: (§6)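 Single-dose viability screen. MV4;11 or OCI-AML2 cells at 2000 cells/well were exposed to 1 μM compound for 24 h. Viability was read by CellTiter-Glo luminescence and expressed as percent inhibition. Values are means of three biological replicates.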

MV4-11 [12] = test: Cytotoxicity against CASP1 knockout human MV4-11 cells assessed as reduction in cell viability incubated for 24 hrs by celltiter-glo assay; assay type: functional, cell-based; details: MV4-11, 24 h; procedure, shortened: as §5
[13] = biological target: T1, Xaa-Pro dipeptidase (Homo sapiens) (UniProt P12955); test: Inhibition of recombinant human PEPD using Ala-Pro as substrate assessed as alanine release by measuring increase in fluorescense signal at 1 uM by fluorescence based analysis relative to control
T1 sequence (whole entry): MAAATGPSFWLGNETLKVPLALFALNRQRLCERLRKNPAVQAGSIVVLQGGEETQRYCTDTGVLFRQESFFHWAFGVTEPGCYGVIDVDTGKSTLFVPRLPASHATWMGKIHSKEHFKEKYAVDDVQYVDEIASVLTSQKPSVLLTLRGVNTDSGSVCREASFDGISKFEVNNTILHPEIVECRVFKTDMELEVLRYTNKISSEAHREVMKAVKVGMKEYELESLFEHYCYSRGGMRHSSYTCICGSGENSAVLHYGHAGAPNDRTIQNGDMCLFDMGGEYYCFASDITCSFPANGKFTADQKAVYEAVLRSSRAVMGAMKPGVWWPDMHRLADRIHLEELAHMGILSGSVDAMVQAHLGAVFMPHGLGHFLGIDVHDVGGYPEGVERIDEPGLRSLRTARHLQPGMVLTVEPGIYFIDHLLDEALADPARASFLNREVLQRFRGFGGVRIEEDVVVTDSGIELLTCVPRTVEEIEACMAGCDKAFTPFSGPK
Procedure, shortened: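 Recombinant human PEPD at 50 nM was incubated with Ala-Pro at 40 μM final and compound. Released alanine was detected by coupled alanine transaminase/pyruvate oxidase conversion to H2O2 and resorufin fluorescence (Ex/Em 535/587 nm) at 25 °C.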

OCI-AML2 [14] = test: Cytotoxicity against human OCI-AML2 cells assessed as reduction in cell viability at 1 uM incubated for 24 hrs by celltiter-glo assay relative to control; assay type: functional; procedure, shortened: as §6
Xaa-Pro aminopeptidase 1 [15] = biological target: T2, Xaa-Pro aminopeptidase 1 (Homo sapiens, UniProt Q9NQW7); test: Inhibition of 6-His tagged XPNPEP1 (unknown origin) expressed in Escherichia coli Rosetta DE3 cells using H-Lys(abz)-Pro-Pro-pNA as substrate at 20 uM incubated for 60 mins by fluorescence based analysis relative to control
Procedure, shortened: (§7)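 His6-tagged XPNPEP1 was expressed in E. coli Rosetta DE3 (IPTG, 16 h, 37 °C) and purified on TALON resin. Enzyme at 3.5 nM was exposed to compound, then H-Lys(abz)-Pro-Pro-pNA was added at 100 μM final. Fluorescence (Ex/Em 320/410) was followed for 60 min. Single-point inhibition used 20 μM; IC50 as mean ± SEM of three biological replicates.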

MV4-11 [16] = test: Cytotoxicity against CASP1 knockout human MV4-11 cells assessed as reduction in cell viability at 0.015 to 100 uM incubated for 24 hrs by celltiter-glo assay; assay type: functional; details: dose 0.015-100 µM; procedure, shortened: as §5
MV4-11 [17] = test: Cytotoxicity against human MV4-11 cells assessed as reduction in cell viability at 0.015 to 100 uM incubated for 24 hrs by celltiter-glo assay; assay type: functional; details: dose 0.015-100 µM; procedure, shortened: as §5
Xaa-Pro dipeptidase = biological target: T3, Xaa-Pro dipeptidase (Homo sapiens, UniProt P12955); test: (§8) Inhibition of recombinant human PEPD using Ala-Pro as substrate assessed as alanine release by measuring increase in fluorescense signal by fluorescence based analysis
T3 sequence (P12955 whole entry): T1 sequence (whole entry)

Xaa-Pro aminopeptidase 1 [18] = biological target: T2, Xaa-Pro aminopeptidase 1; test: Inhibition of 6-His tagged XPNPEP1 (unknown origin) expressed in Escherichia coli Rosetta DE3 cells using H-Lys(abz)-Pro-Pro-pNA as substrate incubated for 60 mins by fluorescence based analysis; procedure, shortened: as §7
[19] = Stability of the compound in human MV4-11 cells assessed as esterase-mediated hydrolysis measured after 8 hrs by LC-MS analysis; assay type: ADME, cell-based; details: mv4-11, 8 h
[20] = Stability of the compound in human MV4-11 cells assessed as esterase-mediated hydrolysis by LC-MS analysis; assay type: ADME, cell-based
Procedure, shortened: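 Compound was incubated in conditioned medium from MV4;11 cells for 24 h at 37 °C, and LC/MS then measured intact ester remaining and the de-esterified free acid. n = 3, mean ± SEM.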

[21] = biological target: T1, Xaa-Pro dipeptidase (Homo sapiens); test: as §8
OCI-AML2 [22] = test: Induction of cell death in human OCI-AML2 cells assessed as increase in PI uptake at 6.25 uM incubated for 6 hrs by PI staining based fluorescence analysis; assay type: functional
Procedure, shortened: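 PI flux assay. 2 × 10^4 MV4;11 (WT, CARD8−/− or CASP1−/−) or OCI-AML2 cells in RPMI were given compound at 6.25 μM plus PI at 10 μM final. Fluorescence (Ex/Em 535/617 nm) was read every 5 min at 37 °C for 6 h, baseline-corrected to DMSO and normalized to the maximum response. n = 3.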

T2 sequence (Q9NQW7 whole entry): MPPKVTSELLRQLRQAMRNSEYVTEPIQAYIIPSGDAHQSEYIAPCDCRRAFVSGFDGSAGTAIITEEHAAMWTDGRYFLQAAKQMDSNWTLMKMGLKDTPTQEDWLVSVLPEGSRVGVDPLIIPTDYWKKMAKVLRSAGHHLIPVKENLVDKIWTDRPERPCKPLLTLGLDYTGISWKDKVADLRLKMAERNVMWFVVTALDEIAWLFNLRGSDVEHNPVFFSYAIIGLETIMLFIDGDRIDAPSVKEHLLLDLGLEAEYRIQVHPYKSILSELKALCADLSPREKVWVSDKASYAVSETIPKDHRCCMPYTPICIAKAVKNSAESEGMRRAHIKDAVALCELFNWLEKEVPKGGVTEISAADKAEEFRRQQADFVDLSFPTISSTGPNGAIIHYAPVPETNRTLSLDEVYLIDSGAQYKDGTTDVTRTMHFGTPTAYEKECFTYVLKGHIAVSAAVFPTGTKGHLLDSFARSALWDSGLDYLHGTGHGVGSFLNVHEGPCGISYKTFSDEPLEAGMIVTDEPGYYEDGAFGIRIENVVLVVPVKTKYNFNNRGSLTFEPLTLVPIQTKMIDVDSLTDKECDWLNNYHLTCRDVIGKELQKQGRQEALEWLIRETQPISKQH

CC(C)[C@H](N)C(=O)N1CCC[C@H]1B(O)O
Activity (RAW264.7 [1]): Active
Activity (HEK-293T [2]): Active
Activity (HEK-293T [3]): Active
Activity (BMDM [4]): Active
Activity (THP-1 [5]): inactive
Activity (BMDM [6]): Active
Activity (N/TERT-1): Active
Activity (THP-1 [7]): inactive
Activity (RAW264.7 [8]): Active

CC(C)C[C@H](NC(=O)[C@@H]1CCCN1C(=O)[C@@H](O)[C@H](N)CC(C)C)C(=O)NCCc1ccccc1
Retention_time [9]: 3.24 min
IC50 (MV4-11 [10]): 0.84 µM

CC[C@H](C)[C@H](NC(=O)[C@@H]1CCCN1C(=O)[C@@H](O)[C@H](N)CC(C)C)C(=O)OC
Activity (MV4-11 [11]): 56%
IC50 (MV4-11 [12]): > 20 µM
IC50 (MV4-11 [10]): 0.6 µM
inhibition [13]: 48%
Activity (OCI-AML2 [14]): 42%
inhibition (Xaa-Pro aminopeptidase 1 [15]): 68%

COC(=O)[C@@H]1C[C@H](O)CN1C(=O)[C@@H](O)[C@H](N)CC(C)C
IC50 (MV4-11 [10]): > 100 µM
Activity (MV4-11 [16]): 102%
Activity (MV4-11 [17]): 99%
IC50 (Xaa-Pro dipeptidase): > 100 µM

CC(C)C[C@H](NC(=O)[C@@H]1CCCN1C(=O)[C@@H](O)[C@H](N)CC(C)C)C(=O)NCCc1ccc2cc[nH]c2c1
IC50 (MV4-11 [10]): 1.3 µM
IC50 (Xaa-Pro dipeptidase): 10 µM
IC50 (Xaa-Pro aminopeptidase 1 [18]): 2 µM

CC(C)C[C@@H](N)[C@H](O)C(=O)N1CCC[C@H]1C(=O)OC(C)(C)C
Stability [19]: Unstable
Stability [20]: Stable
inhibition [21]: Active
inhibition (Xaa-Pro aminopeptidase 1 [18]): Active

CC(C)C[C@@H](N)[C@H](O)C(=O)N1CCC[C@H]1C(=O)OC1CCCC1
Stability [20]: Stable
inhibition [21]: Active
inhibition (Xaa-Pro aminopeptidase 1 [18]): Active

COC(=O)[C@H](CC(C)C)NC(=O)[C@@H](O)[C@H](N)Cc1ccccc1 [BESTATIN METHYL ESTER]
IC50 (MV4-11 [10]): 3.9 µM
Activity (MV4-11 [16]): 11%
Activity (MV4-11 [17]): 11%
IC50 (Xaa-Pro dipeptidase): > 100 µM
IC50 (Xaa-Pro aminopeptidase 1 [18]): 298 µM

COC(=O)[C@@H](NC(=O)[C@@H]1CCCN1C(=O)[C@@H](O)[C@H](N)CC(C)C)C(C)C
Activity (MV4-11 [11]): 59%
Activity (OCI-AML2 [22]): Active
IC50 (MV4-11 [12]): > 20 µM
IC50 (MV4-11 [10]): 0.45 µM
inhibition [13]: 42%
Activity (OCI-AML2 [14]): 32%
inhibition (Xaa-Pro aminopeptidase 1 [15]): 65%
